These results are taken from ChEMBL document CHEMBL1135248, “Synthesis and evaluation of pseudopeptide analogues of a specific CXCR4 inhibitor, T140: the insertion of an (E)-alkene dipeptide isostere into the betaII'-turn moiety” (Bioorg Med Chem Lett, 2002).

Where “and” joins values, the source holds several entries; their conditions need not be identical. Equal entries are not always repeated.

In assay [1] the target is T1, C-X-C chemokine receptor type 4 (Homo sapiens, UniProt P61073). As to the kind of experiment: (§1) Inhibitory activity based on the inhibition of [Ca2+] mobilization induced by human SDF-1alpha stimulation through CXCR4. The gist of the method: (§2)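 CHO cells transfected with CXCR4 were loaded with Fura-2-AM for 1–2 h and then pretreated with analogue. Recombinant human SDF-1α was added 3 min later. [Ca2+]i rise was measured spectrofluorometrically by a modified Fura-2 method, and IC50 was derived from inhibition of mobilization. Values are the mean of two experiments.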
T1 sequence (P61073 whole entry): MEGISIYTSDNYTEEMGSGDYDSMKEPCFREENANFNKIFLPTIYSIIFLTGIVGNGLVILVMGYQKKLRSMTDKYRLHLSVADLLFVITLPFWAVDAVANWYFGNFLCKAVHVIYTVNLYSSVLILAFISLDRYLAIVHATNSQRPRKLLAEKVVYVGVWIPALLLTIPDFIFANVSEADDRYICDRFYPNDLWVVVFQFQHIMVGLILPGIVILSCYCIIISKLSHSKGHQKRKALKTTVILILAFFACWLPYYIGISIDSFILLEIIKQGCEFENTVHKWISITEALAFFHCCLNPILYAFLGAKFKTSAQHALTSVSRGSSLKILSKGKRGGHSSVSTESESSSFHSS

Another assay concerns MT4. The assay is described as follows: Anti-HIV activity based on the protection against HIV-induced cytopathogenicity in MT-4 cells using MTT method. Type of assay: functional, cell-based, Homo sapiens. The note with it: mt4. The method, boiled down:
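MT-4 cells challenged with the X4 strain HIV-1 IIIB. Protection from virus-induced cytopathogenicity was read by the MTT method, and EC50 was derived. Values are the mean of at least three experiments.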
On the technique in general: Cytopathic effects are the visible damage that an infection or toxin causes in cultured cells.

Assay [2] addresses T1, C-X-C chemokine receptor type 4. The description is as §1. The gist of the method:
as §2
The source holds these as a separate data set.

The target is the same in assay [3]. The assay is described as follows: (§3) Inhibitory activity based on the inhibition of [Ca2+] mobilization induced by human SDF-1alpha stimulation through C-X-C chemokine receptor type 4. The method, boiled down: as §2
Assay [4] shares this target. The description is as §3. The method, boiled down:
as §2
This is another data set of the same source.

For `C[C@H]1/C=C\[C@@H](CCCCN)NC(=O)[C@H](CCCCN)NC(=O)[C@H](CCCN=C(N)N)NC(=O)[C@H](Cc2ccc(O)cc2)NC(=O)[C@@H](NC(=O)[C@H](Cc2ccc3ccccc3c2)NC(=O)[C@H](CCCN=C(N)N)NC(=O)[C@@H](N)CCCN=C(N)N)CSSC[C@@H](C(=O)N[C@@H](CCCN=C(N)N)C(N)=O)NC(=O)[C@H](CCCNC(N)=O)NC(=O)[C@H](CCCN=C(N)N)NC(=O)[C@H](Cc2ccc(O)cc2)NC1=O`, the IC50 in assay [1] was found to be 10 nM; in assay [2], 5 nM. For the same compound, the EC50 with MT4 is 4.7 nM and 1.9 nM.
Consider `C[C@H]1/C=C\[C@@H](CCCCN)NC(=O)[C@H](CCCCN)NC(=O)[C@H](CCCNC(=N)N)NC(=O)[C@H](Cc2ccc(O)cc2)NC(=O)[C@@H](NC(=O)[C@H](Cc2c[nH]c3ccccc23)NC(=O)[C@H](CCCNC(=N)N)NC(=O)[C@@H](N)CCCN=C(N)N)CSSC[C@@H](C(=O)N[C@@H](CCCNC(=N)N)C(=O)O)NC(=O)[C@H](CCCNC(N)=O)NC(=O)[C@H](CCCNC(=N)N)NC(=O)[C@H](Cc2ccc(O)cc2)NC1=O`, for which the IC50 amounted to 27 nM in assay [3] and 30 nM in assay [4].

By IC50 is commonly meant the concentration that inhibits the measured activity by half. Broadly, the EC50 is the concentration at which the effect is half-maximal. A lower EC50 goes with higher potency in that assay.
